ChEMBL document CHEMBL4334542, “Antimalarial N 1,N 3-Dialkyldioxonaphthoimidazoliums: Synthesis, Biological Activity, and Structure-activity Relationships” (ACS Med Chem Lett, 2020)
Calls of active or inactive are those of the source. No cut-off for these calls is given here.

Experiments:
[1] = Redox cycling activity of the compound […] measured after 45 mins by phenol red reagent based horseradish peroxidase coupled assay
Procedure, shortened: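 Redox cycling EC50 determined by the phenol red horseradish peroxidase assay.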

Plasmodium falciparum [2] = assay: Antimalarial activity against asexual stage of Plasmodium falciparum NF54 assessed as reduction in parasite growth at 1 uM incubated for 96 hrs by SYBR Green I dye-based fluorescence assay relative to control; assay type: functional; parameters: scale not given: the % may be the effect or the level left
Plasmodium falciparum [3] = assay: Antimalarial activity against asexual stage of Plasmodium falciparum Dd2 infected in erythrocytes assessed as reduction in parasite growth incubated for 48 hrs under hypoxic condition by Hoechst 33342 staining based flow cytometry; assay type: functional, organism-based; settings: Dd2, 48 h
Procedure, shortened: (§1)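 Asexual Dd2 and 3D7 parasites in erythrocytes; DNA content of infected cells measured by Hoechst 33342 staining and FACS. IC50 is the concentration giving 50% of the net fluorescence of untreated control cultures; mean ± SD of n = 3 separate determinations.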

Plasmodium falciparum [4] = assay: Antimalarial activity against asexual stage of Plasmodium falciparum 3D7 infected in erythrocytes assessed as reduction in parasite growth incubated for 48 hrs under hypoxic condition by Hoechst 33342 staining based flow cytometry; assay type: functional, organism-based; settings: 3D7, 48 h; procedure, shortened: as §1
CHO-K1 = assay: Cytotoxicity against CHOK1 cells assessed as reduction in cell viability incubated for 48 hrs by CellTiter 96 aqueous one solution assay; assay type: cell-based; settings: Cricetulus griseus, CHO-K1, 48 h
Procedure, shortened: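 Cell growth measured by a tetrazolium dye assay. IC50 is the concentration reducing growth by 50% relative to untreated cultures; mean ± SD of n = 3 separate determinations.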

Plasmodium falciparum [5] = assay: Antimalarial activity against Plasmodium falciparum NF54 incubated for 48 hrs by [3H]-hypoxanthine incorporation assay; assay type: functional, organism-based
Plasmodium falciparum [6] = assay: Antimalarial activity against Plasmodium falciparum TM90C2B incubated for 48 hrs by [3H]-hypoxanthine incorporation assay; assay type: functional, organism-based
Plasmodium falciparum [7] = assay: Antimalarial activity against asexual stage of Plasmodium falciparum W2 assessed as reduction in parasite growth incubated for 96 hrs by SYBR Green I dye-based fluorescence assay; assay type: functional, organism-based; settings: W2, 96 h
Plasmodium falciparum [8] = assay: Antimalarial activity against asexual stage of Plasmodium falciparum K1 assessed as reduction in parasite growth incubated for 96 hrs by SYBR Green I dye-based fluorescence assay; assay type: functional, organism-based; settings: K1, 96 h
Procedure, shortened: (§2)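 Asexual NF54, K1 and W2 parasites; proliferation read as SYBR Green I fluorescence. IC50 is the concentration giving 50% of the net SYBR Green I fluorescence of untreated control cultures; mean ± SEM of n = 3 independent biological replicates.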

Plasmodium falciparum [9] = assay: Antimalarial activity against Plasmodium falciparum NF54 early gametocytes transfected with luciferase gene incubated for 48 hrs by luciferase reporter gene assay; assay type: functional, organism-based; settings: NF54, 48 h
Procedure, shortened: (§3)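 Gametocytes of NF54-Pfs16-GFP-Luc, early (>95% stage II/III) or late (>90% stage IV/V); luciferase read-out. IC50 is the concentration giving 50% reduction of luminescence; mean ± SEM of n = 3 independent biological replicates.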

Plasmodium falciparum [10] = assay: Antimalarial activity against asexual stage of Plasmodium falciparum NF54 assessed as reduction in parasite growth incubated for 96 hrs by SYBR Green I dye-based fluorescence assay; assay type: functional, organism-based; settings: NF54, 96 h; procedure, shortened: as §2
Plasmodium falciparum [11] = assay: Antimalarial activity against Plasmodium falciparum K1 incubated for 48 hrs by [3H]-hypoxanthine incorporation assay; assay type: functional, organism-based
Plasmodium falciparum [12] = assay: Antimalarial activity against Plasmodium falciparum NF54 late gametocytes transfected with luciferase gene incubated for 48 hrs by luciferase reporter gene assay; assay type: functional, organism-based; settings: NF54, 48 h; procedure, shortened: as §3
Plasmodium falciparum [13] = assay: Antimalarial activity against sexual stage of Plasmodium falciparum 3D7 gametocytes assessed as reduction in parasite growth incubated for 3 days by alamar blue staining based assay; assay type: functional, organism-based; settings: 3D7, 72 h
Plasmodium falciparum [14] = assay: Antimalarial activity against asexual stage of Plasmodium falciparum 3D7 infected in O-positive erythrocytes assessed as reduction in parasite growth incubated for 72 hrs by SYBR Green I dye-based spectrophotometric analysis; assay type: functional, organism-based; settings: 3D7, 72 h

Row | Compound | IC50 (Plasmodium falciparum [3]) [nM] | IC50 (Plasmodium falciparum [4]) [nM] | IC50 (CHO-K1) [nM] | IC50 (Plasmodium falciparum [7]) [nM] | IC50 (Plasmodium falciparum [8]) [nM] | IC50 (Plasmodium falciparum [9]) [nM] | IC50 (Plasmodium falciparum [10]) [nM] | IC50 (Plasmodium falciparum [12]) [nM] | other results
1 | CCCn1c(C)nc2c1C(=O)c1ccccc1C2=O |  |  |  |  |  |  |  |  | Activity [1]: inactive; Activity (Plasmodium falciparum [2]): <=50%
2 | CCCCn1c2c([n+](CC)c1C)C(=O)c1ccccc1C2=O | 9.1 | 4.2 | 37000 | 2.88 | 2.4 | 268 | 1.64 | 320 | Activity [1]: Active; IC50 (Plasmodium falciparum [5]): 1 nM; IC50 (Plasmodium falciparum [6]): 1.4 nM; IC50 (Plasmodium falciparum [11]): 1.8 nM
3 | CCCCCC[n+]1c2c(n(CC(C)C)c1C)C(=O)c1ccccc1C2=O |  |  |  | 5.28 | 10 | 143 | 6.2 | 551 | 
4 | Cc1n(C)c2c([n+]1C)C(=O)c1ccccc1C2=O | 26.5 | 22.6 | 5700 |  |  |  |  |  | 
5 | Cc1n(C)c2c([n+]1C(C)C)C(=O)c1ccccc1C2=O | 16.1 | 4.8 | 4700 |  |  |  |  |  | 
6 | CCCn1c2c([n+](C(C)C)c1C)C(=O)c1ccccc1C2=O | 8 | 4 | 26800 | 2.2 | 3.1 | 162 | 2.28 | 567 | Activity [1]: Active; IC50 (Plasmodium falciparum [5]): 1 nM; IC50 (Plasmodium falciparum [6]): 1.8 nM; IC50 (Plasmodium falciparum [11]): 2.1 nM
7 | Cc1nc2c(n1C(C)C)C(=O)c1ccccc1C2=O |  |  |  |  |  |  |  |  | Activity [1]: inactive; Activity (Plasmodium falciparum [2]): <=50%
8 | CCOc1ccc(N(C(C)=O)C2=C(NC)C(=O)c3ccccc3C2=O)cc1 |  |  |  |  |  |  |  |  | EC50 (Plasmodium falciparum [13]): 122 nM; EC50 (Plasmodium falciparum [14]): 1 nM
9 | CCC[n+]1c2c(n(C)c1C)C(=O)c1ccccc1C2=O | 14.3 | 4.8 | 3900 |  |  |  |  |  | 
10 | Cc1n(CC(C)C)c2c([n+]1CC(C)C)C(=O)c1ccccc1C2=O |  |  |  | 5.75 | 12.5 | 337 | 9.19 | 812 | 
11 | CC[n+]1c2c(n(C)c1C)C(=O)c1ccccc1C2=O | 19.9 | 8.4 | 3600 |  |  |  |  |  | 
12 | CCCCCCCCCC[n+]1c2c(n(CC(C)C)c1C)C(=O)c1ccccc1C2=O |  |  |  | 6.1 | 13.3 | 370 | 4.96 | 237 | 
13 | O=C1C=CC(=O)C=C1 [BENZOQUINONE] |  |  |  |  |  |  |  |  | Activity (Plasmodium falciparum [2]): 20 - 40%
14 | Cc1n(C(C)C)c2c([n+]1C1CC1)C(=O)c1ccccc1C2=O | 25 | 15.8 | 14600 |  |  |  |  |  | 
15 | CC1=CC(=O)c2ccccc2C1=O [MENADIONE] |  |  |  |  |  |  |  |  | Activity (Plasmodium falciparum [2]): 20 - 40%
16 | CCCC[n+]1c2c(n(CC(C)C)c1C)C(=O)c1ccccc1C2=O |  |  |  | 5.1 | 9.85 | 181 | 7.2 | 275 | 
17 | CCCn1c2c([n+](CC)c1C)C(=O)c1ccccc1C2=O | 8.4 | 3.7 | 8200 | 4.94 | 6.5 | 390 | 3.45 | 709 | Activity [1]: Active; IC50 (Plasmodium falciparum [5]): 1.2 nM; IC50 (Plasmodium falciparum [6]): 2.2 nM; IC50 (Plasmodium falciparum [11]): 2.2 nM
18 | CC[n+]1c2c(n(CC(C)C)c1C)C(=O)c1ccccc1C2=O |  |  |  | 1.62 | 3.1 | 33 | 1.63 | 1020 | 
19 | Cc1n(C2CC2)c2c([n+]1C1CC1)C(=O)c1ccccc1C2=O | 38.6 | 41.5 | 42500 |  |  |  |  |  | 
20 | O=C1C(O)=C([C@H]2CC[C@H](c3ccc(Cl)cc3)CC2)C(=O)c2ccccc21 [ATOVAQUONE] | 2.5 | 2.8 |  |  |  |  |  |  | IC50 (Plasmodium falciparum [5]): 0.4 nM; IC50 (Plasmodium falciparum [6]): 11500 nM; IC50 (Plasmodium falciparum [11]): 0.5 nM
21 | CCn1c2c([n+](C3CC3)c1C)C(=O)c1ccccc1C2=O | 35 | 66.1 | 6600 |  |  |  |  |  | 
22 | CCCCCCCCCCCC[n+]1c2c(n(CC(C)C)c1C)C(=O)c1ccccc1C2=O |  |  |  | 5.5 | 11.2 | 361 | 4.3 | 174 | 
